Data: ChEMBL document CHEMBL3232936, “Synthesis, biological activity, distribution and membrane permeability of novel spiro-thiazines as potent neuroprotectors” (Eur J Med Chem, 2014)
pIC50: −log10 of the molar value.

Key:
[1] = Partition coefficient, log D of the compound in hexane-buffer at pH 7.4 by isothermal saturation method; type: physicochemical
Summary of the method: (§1)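 Isothermal saturation method at 25 °C, partitioning between n-octanol or n-hexane and phosphate buffer pH 7.4 (KH2PO4, Na2HPO4, NaCl, NaN3). Compound concentrations measured spectrophotometrically against calibration curves; coefficient taken as the ratio of concentration in the organic phase to that in buffer.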

[2] = Apparent permeability of the compound across phospholipid vesicle-based barrier; type: physicochemical; conditions: not told
Summary of the method: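 Phospholipid vesicle-based barrier from egg phosphatidylcholine liposomes (6% w/v in phosphate buffer with 10% v/v ethanol), extruded onto 0.65 µm mixed cellulose ester filter inserts (0.33 cm²). Donor: compound in pH 7.4 phosphate buffer; acceptor: same buffer. Room temperature, no agitation, 12–24 h, inserts moved to fresh buffer. UV-absorbance read-out; Papp from steady-state flux under sink conditions; at least triplicate, mean ± SD.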

[3] = Partition coefficient, log D of the compound in n-octanol-buffer at pH 7.4 by isothermal saturation method; type: physicochemical; summary of the method: as §1
[4] = test system: Brain; experiment: Inhibition of glutamate-induced [45Ca2+] uptake in synaptosomes in rat brain cortex assessed as biological activity coefficients (K43/21) after 5 mins by scintillation counting relative to control; type: functional, subcellular; design: concentration or dose not given beside the values
Summary of the method: (§2)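 Synaptosomal P2 fraction from brain cortex of 8–11-day-old rats, suspended in buffer A (132 mM NaCl, 5 mM KCl, 5 mM HEPES, pH 7.4) and kept at 0 °C. Glutamate-stimulated 45Ca2+ uptake with test compound, 5 min at 37 °C. Stopped by GF/B filtration, three washes with cold buffer B (145 mM KCl, 10 mM Tris, 5 mM Trilon B), scintillation counting. Initial screen at 100 µM; concentration dependence followed when inhibition reached 50% or more. MK-801 positive control.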

[5] = test system: Brain; experiment: Inhibition of glutamate-induced [45Ca2+] uptake in synaptosomes in rat brain cortex after 5 mins by scintillation counting; type: functional, subcellular; summary of the method: as §2

logD [1] | Papp [2] | logD [3] | pIC50 [5] | Structure (SMILES) | Activity [4]
0.95 | 7.36 ×10⁻⁶ cm/s | 2.03 | – | Fc1ccc(NC2=NCCC3(CCCCC3)S2)cc1Cl | 81.5%
1.31 | 3.06 ×10⁻⁶ cm/s | 2.18 | 4.11 | FC(F)(F)c1ccc(NC2=NCCC3(CCCCC3)S2)cc1 | 42.1%
1.88 | 2.55 ×10⁻⁶ cm/s | 1.97 | 4.09 | CC(=O)c1ccc(NC2=NCCC3(CCCCC3)S2)cc1 | 45.1%
1.45 | 15.7 ×10⁻⁶ cm/s | 1.57 | 5.21 | CC(C)c1ccc(NC2=NCCC3(CCCCC3)S2)cc1 | 0%
1.36 | 90.3 ×10⁻⁶ cm/s | 2.53 | – | Brc1ccc(NC2=NCCC3(CCCCC3)S2)cc1 | 56.5%
1.75 | 41 ×10⁻⁶ cm/s | 2.31 | 4.93 | CCc1ccc(NC2=NCCC3(CCCCC3)S2)cc1 | 0%
1.48 | 11.3 ×10⁻⁶ cm/s | 2.05 | 5.03 | Cc1cc(C)c(NC2=NCCC3(CCCCC3)S2)c(C)c1 | 2.6%
1.22 | 7.33 ×10⁻⁶ cm/s | 1.57 | – | NC1=NCCC2(CCCCC2)S1 | 91.4%
0.72 | 8.78 ×10⁻⁶ cm/s | 1.38 | – | CCNC1=NCCC2(CCCCC2)S1 | 65.3%
1.28 | 21.6 ×10⁻⁶ cm/s | 1.88 | 5.10 | CCc1cccc(CC)c1NC1=NCCC2(CCCCC2)S1 | 3.5%
1.45 | 1.11 ×10⁻⁶ cm/s | 0.8 | 4.07 | COc1ccc(NC2=NCCC3(CCCCC3)S2)cc1 | 45.7%
1.69 | 1.81 ×10⁻⁶ cm/s | 1.02 | 4.20 | c1ccc(NC2=NCCC3(CCCCC3)S2)cc1 | 33.2%
1.24 | 3.1 ×10⁻⁶ cm/s | 2.45 | – | Clc1ccc(NC2=NCCC3(CCCCC3)S2)cc1Cl | 76.9%
– | 1.72 ×10⁻⁶ cm/s | 1.96 | – | Oc1ccc(NC2=NCCC3(CCCCC3)S2)cc1 | 73.5%
1.48 | 5.67 ×10⁻⁶ cm/s | 1.56 | 4.50 | Cc1ccc(NC2=NCCC3(CCCCC3)S2)cc1 | 20.4%
0.91 | 23.9 ×10⁻⁶ cm/s | 2.44 | 4.05 | Cc1ccc(NC2=NCCC3(CCCCC3)S2)cc1Cl | 45.9%
1.51 | 3.18 ×10⁻⁶ cm/s | 1.55 | – | O=C(NC1=NCCC2(CCCCC2)S1)c1ccccc1 | 78.1%
-0.52 | 2.04 ×10⁻⁶ cm/s | 1.88 | – | Nc1ccc(NC2=NCCC3(CCCCC3)S2)cc1 | 115%
1.34 | 27.8 ×10⁻⁶ cm/s | 2.5 | 4.45 | Clc1ccc(NC2=NCCC3(CCCCC3)S2)cc1 | 12.7%
1.5 | 9.04 ×10⁻⁶ cm/s | 2.36 | 4.68 | Cc1cccc(C(C)C)c1NC1=NCCC2(CCCCC2)S1 | 5.4%
1.31 | 74.7 ×10⁻⁶ cm/s | 2.37 | – | CC(=O)c1cccc(NC2=NCCC3(CCCCC3)S2)c1 | 67.3%
0.91 | 2.7 ×10⁻⁶ cm/s | 0.88 | – | CNC1=NCCC2(CCCCC2)S1 | 134%
